Measurements from ChEMBL document CHEMBL1142896, “The synthesis of amphipathic prodrugs of 1,2-diol drugs with saccharide conjugates by high regioselective enzymatic protocol” (Bioorg Med Chem, 2007).

Legend:
[1] = Distribution coefficient, log D at pH 7.4; type: physicochemical; conditions: octanol/water
Procedure, shortened: (§1)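 Shake-flask partitioning between n-octanol and phosphate buffer pH 7.4; phases mixed 15 min, centrifuged at 1 · 10⁴ rpm for 5 min, separated. Each layer diluted tenfold and analysed by HPLC (UV detection 228–232 nm, methanol/water 80:20 eluent). D7.4 calculated from the layer concentrations; triplicate, mean reported.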

[2] = Partition coefficient, log P of the compound; type: physicochemical; conditions: octanol/water; procedure, shortened: as §1
[3] = Half life of hydrolysis in phosphate buffer at pH 7.4; type: ADME
Procedure, shortened: (§2)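 Non-enzymatic chemical hydrolysis at 37 °C in 0.2 M hydrochloric acid buffer pH 1.2 (simulated gastric fluid) or 0.2 M phosphate buffer pH 7.4. 25 mM dioxane stock diluted 1:10 into thermostated buffer. Remaining ester followed by HPLC. Pseudo-first-order k_obsd fitted, and t1/2 derived from it.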

[4] = Half life of hydrolysis in hydrochloric acid buffer at pH 1.2; type: ADME; procedure, shortened: as §2

Row | Log D [1] | LogP [2] | half-life [3] [h] | half-life [4] [h] | Structure (SMILES)
1 | 1.44 | 1.44 |  |  | NC(=O)OCC(O)COc1ccc(Cl)cc1 (stereo unspecified) [CHLORPHENESIN CARBAMATE]
2 | 1.09 | 1.09 | 19.9 | 8.75 | Cc1ccccc1OCC(O)CO (stereo unspecified) [MEPHENESIN]
